Assay outcomes as filed in PubChem BioAssay.
S1P3 antagonist – antagonists of human S1P3 receptor; 0.27% of 170,000 active; CHO S1P3 NFAT-BLA reporter, FRET fluorescence, antagonist mode; AID 485; inhibition, % at 4.98 µM; Q99500;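 active means inhibition above the plate cutoff, the mean inhibition of test wells on that plate plus 3 SD, cut at about 28% in these data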;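 further: cells challenged with S1P at its EC80 of 0.8 µM; blue over green emission ratio from cleaved BLA substrate after 4 h stimulation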
S1P4 agonist – activates the human S1P4 receptor; O95977; S1P4-expressing cell line, agonist reporter assay; 0.35% of 220,000 active; activation, % at 4.98 µM; in the data active means activation above about 11%
Efa HMGR inh – inhibitors of class II HMG-CoA reductase from Enterococcus faecalis; purified E. faecalis HMGR, NADPH absorbance 340 nm kinetic; inhibition, % at 10 µM; 0.41% of 190,000 active;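 active means inhibition above a set limit, the median over all tested compounds plus 3 SD, cut at about 9.5% in these data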;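 further: enzyme runs in reverse so mevalonate oxidation gives rising NADPH absorbance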
S1P4 antag – antagonists of human S1P4 receptor; S1P4-expressing cells, antagonist mode, reporter read-out; inhibition, % at 4.98 µM; 0.26% of 220,000 active; AID 1510; in the data active means inhibition above about 29%
Rad51 HR inh – blocks human Rad51 in homologous recombination. AID 1385. hRad51 DNA strand exchange, fluorescence dequenching. Q06609. inhibition, % at 10 µM. 0.085% of 200,000 active;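 active means inhibition above 40% at the single screening dose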
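material = hRad51 filaments on single-stranded DNA | timing = filaments 15 min 37 °C, then compound 30 min | signal = FRET fluorescence dequenching, excitation 485 nm, emission 520 nm | benchmarks = control wells and blank wells on each plate | evaluation = percent inhibition relative to plate controls and blanks | compound = 10 µM final, single point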
Biofilm kill mix – mixtures killing C. albicans biofilm | 0.02% of 120,000 active | C. albicans biofilm persisters + clotrimazole, fluorescence viability; primary screen in compound mixtures of four per well | inhibition, % at 7.6 µM;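 active means inhibition above 30.3% in the primary screen of four-compound pools, then above 30% when the compound was retested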;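 further: compounds exposed to preformed 24 h biofilms for 48 h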
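Assay system: C. albicans biofilms / Medium: RPMI/MOPS medium, pH 7.0 / Schedule: biofilm formation 24 h, compound exposure 48 h, 37 °C / Measured by: Alamar Blue fluorescence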
S1P4 agonist cf – human S1P4 agonism, confirmation; shares compounds with S1P4 agonist; S1P4 agonist cell-based reporter assay; activation, % at 4.98 µM; 7% of 740 active; in the data active means activation above about 12%
S1P1 ag – activates human S1P1, counter-screen for S1P4 agonists; shares compounds with S1P4 agonist; S1P1 agonist cell-based assay, activation; activation, % at 4.98 µM; 4% of 740 active; in the data active means activation above about 21%
Target sequence (P21453 whole entry, looked up): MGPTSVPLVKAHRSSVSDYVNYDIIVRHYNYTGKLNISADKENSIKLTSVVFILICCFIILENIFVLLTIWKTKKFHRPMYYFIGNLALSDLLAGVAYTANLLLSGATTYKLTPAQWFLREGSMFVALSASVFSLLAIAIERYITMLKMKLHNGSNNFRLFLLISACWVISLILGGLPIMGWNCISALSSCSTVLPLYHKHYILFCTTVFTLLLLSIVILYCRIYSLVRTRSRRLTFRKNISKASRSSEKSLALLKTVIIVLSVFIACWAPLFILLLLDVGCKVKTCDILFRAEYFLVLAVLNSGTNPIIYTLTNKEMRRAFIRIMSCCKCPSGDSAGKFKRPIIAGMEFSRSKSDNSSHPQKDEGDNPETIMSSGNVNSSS
Numbers stand for hits. Rows were chosen to be rich in hits. Some 1.2% of all compounds tested hit in one or more screens of this group.

CN(C)S(=O)(=O)c1cccc(NC(=O)COC(=O)COc2ccccc2[N+](=O)[O-])c1 was read as S1P3 antagonist inactive, S1P4 agonist inactive, Efa HMGR inh inactive, S1P4 antag inactive, Rad51 HR inh inactive and Biofilm kill mix inactive.
For COc1ccc(Cl)cc1NC(=S)N(CCCN1CCOCC1)Cc1cn(C)c2ccccc12 the results were S1P3 antagonist inactive, S1P4 agonist inactive, Efa HMGR inh inactive, S1P4 antag inactive, Rad51 HR inh inactive and Biofilm kill mix inactive.
CCc1ccc(NC(=O)N(CCN2CCOCC2)C2CCN(C(C)=O)CC2)cc1 was read as S1P3 antagonist inactive, S1P4 agonist 16, Efa HMGR inh inactive, S1P4 antag inactive, Rad51 HR inh inactive, S1P4 agonist cf inactive and S1P1 ag inactive.
For COc1nc(NCCN2CCOCC2)nc(Nc2ccccc2)n1 the results were S1P3 antagonist inactive, S1P4 agonist inactive, Efa HMGR inh inactive, S1P4 antag inactive and Rad51 HR inh inactive.
`CCCCN(C(=O)c1ccc(S(=O)(=O)N(C)C)cc1)c1ccccc1` gave S1P3 antagonist inactive, S1P4 agonist inactive, S1P4 antag inactive and Biofilm kill mix inactive.
C=CCn1c(=N)c(C#N)cc2c(=O)n3ccccc3nc21 was read as S1P4 agonist inactive, Efa HMGR inh inactive, S1P4 antag inactive, Rad51 HR inh inactive and Biofilm kill mix inactive.
COc1nc(OC)nc(Oc2ccc(Cl)cc2[N+](=O)[O-])n1 was read as S1P3 antagonist inactive, S1P4 agonist inactive, Efa HMGR inh inactive, S1P4 antag inactive and Biofilm kill mix inactive.
`Cc1ccc(Cn2ncc(Cl)c(Cl)c2=O)cc1` gave S1P3 antagonist inactive, S1P4 agonist inactive, Efa HMGR inh inactive, S1P4 antag inactive, Rad51 HR inh inactive and Biofilm kill mix inactive.
`Cn1c(SCC(=O)O)nnc1-c1ccc2ncccc2c1` gave S1P3 antagonist inactive, S1P4 agonist 116.7, S1P4 antag inactive, Rad51 HR inh inactive, Biofilm kill mix inactive, S1P4 agonist cf inactive and S1P1 ag inactive.
`Cc1ccc(S(=O)(=O)N2CCc3ccccc3C2CC(=O)O)cc1` (stereo not drawn) gave S1P3 antagonist inactive, S1P4 agonist 25.9, S1P4 antag inactive, Rad51 HR inh inactive, Biofilm kill mix inactive, S1P4 agonist cf inactive and S1P1 ag inactive.
Cc1cc(Oc2ccc(-c3nnc(-c4ccccc4)o3)cc2[N+](=O)[O-])ccc1Cl was read as S1P3 antagonist inactive, S1P4 agonist 14, Efa HMGR inh inactive, S1P4 antag inactive, Biofilm kill mix inactive, S1P4 agonist cf inactive and S1P1 ag inactive.
`CN1CCN(CCCNC(=O)c2ccc(/C=C3\Sc4ccccc4N(Cc4ccc(F)cc4)C3=O)cc2)CC1` gave S1P3 antagonist inactive, S1P4 agonist 23, Efa HMGR inh inactive, S1P4 antag inactive, Rad51 HR inh inactive, Biofilm kill mix inactive, S1P4 agonist cf inactive and S1P1 ag inactive.
`Cc1ccc(N/C(N)=N/c2nc3c(c(=O)[nH]2)CCCC3)c(C)c1` gave S1P4 agonist inactive, Efa HMGR inh inactive, S1P4 antag inactive and Rad51 HR inh inactive.
Screening CCCn1nc(NC(=O)C2CCCO2)c2cc3ccc(C)cc3nc21 (stereo not drawn) returned S1P3 antagonist inactive, S1P4 agonist inactive, S1P4 antag inactive, Rad51 HR inh inactive and Biofilm kill mix inactive.
Cc1nc(-c2ccccc2)sc1C(=O)CSc1ccc(F)cc1 was read as S1P4 agonist inactive, Efa HMGR inh inactive, S1P4 antag inactive and Rad51 HR inh inactive.
For CCCN1C(=O)/C(=C/c2ccc(C)o2)SC1=Nc1ccc(OC)cc1 the results were S1P4 agonist inactive, Efa HMGR inh inactive, S1P4 antag inactive and Rad51 HR inh inactive.
For c1ccc(SSc2ccccc2)cc1 the results were S1P3 antagonist inactive, S1P4 agonist inactive, Efa HMGR inh inactive, S1P4 antag inactive, Rad51 HR inh inactive and Biofilm kill mix inactive.
CCC1(C(=O)OC)CCc2c(cc(OC)c3ccccc23)C1=O (stereo not drawn) was read as S1P3 antagonist inactive, S1P4 agonist 12.7, S1P4 antag inactive, Rad51 HR inh inactive, Biofilm kill mix inactive, S1P4 agonist cf inactive and S1P1 ag inactive.
`COc1ccc(NC(=O)C(Cl)=C(Cl)Cl)cn1` gave S1P3 antagonist inactive, S1P4 agonist inactive, Efa HMGR inh inactive, S1P4 antag inactive, Rad51 HR inh inactive and Biofilm kill mix inactive.
For Cc1cc(N2CCCC(C(=O)Nc3ccc4c(c3)CCC4)C2)n2ncnc2n1 (stereo not drawn) the results were S1P3 antagonist inactive, S1P4 agonist 17, Efa HMGR inh inactive, S1P4 antag inactive, Rad51 HR inh inactive, S1P4 agonist cf inactive and S1P1 ag inactive.
For O=C(CCCN1C(=O)/C(=C\c2cccs2)SC1=S)NNC(=O)c1ccncc1 the results were S1P3 antagonist inactive, S1P4 agonist inactive, Efa HMGR inh inactive, S1P4 antag inactive, Rad51 HR inh inactive and Biofilm kill mix inactive.
O=C(c1ccc(NC(=S)Nc2ccc(Cl)c(Cl)c2)cc1)N1CCCC1 was read as S1P3 antagonist inactive, S1P4 agonist 22.9, Efa HMGR inh inactive, S1P4 antag inactive, Rad51 HR inh inactive, Biofilm kill mix inactive, S1P4 agonist cf inactive and S1P1 ag inactive.
For COc1ccc(NCC(=O)N/N=C2\CCCC(C)C2)cc1 (stereo not drawn) the results were S1P3 antagonist inactive, S1P4 agonist 23.4, Efa HMGR inh inactive, S1P4 antag inactive, Rad51 HR inh inactive, Biofilm kill mix inactive, S1P4 agonist cf inactive and S1P1 ag inactive.
`COCCSc1ccccc1C(=O)N1CCN(Cc2ccccc2)CC1` gave S1P3 antagonist inactive, S1P4 agonist 13, Efa HMGR inh inactive, S1P4 antag inactive, Biofilm kill mix inactive, S1P4 agonist cf inactive and S1P1 ag inactive.
Screening COC(=O)Nc1ccc(S(=O)(=O)Nc2cnc3ccccc3n2)cc1 returned S1P3 antagonist inactive, S1P4 agonist inactive, Efa HMGR inh inactive, S1P4 antag inactive, Rad51 HR inh inactive and Biofilm kill mix inactive.
Screening O=c1c2c3c(sc2nc2sc(CN4CCOCC4)cn12)CCCC3 returned S1P3 antagonist inactive, S1P4 agonist 40.5, Efa HMGR inh inactive, S1P4 antag inactive, Rad51 HR inh inactive, S1P4 agonist cf inactive and S1P1 ag inactive.
Cc1csc(SCC(=O)NC2CCCCC2)n1 was read as S1P4 agonist inactive, Efa HMGR inh inactive, S1P4 antag inactive and Rad51 HR inh inactive.
`COc1ccc(CNC(=S)NC2CCCC2)cc1` gave S1P3 antagonist inactive, S1P4 agonist 11.5, Efa HMGR inh inactive, S1P4 antag inactive, Rad51 HR inh inactive, Biofilm kill mix inactive, S1P4 agonist cf inactive and S1P1 ag inactive.
COc1ccc(Cl)cc1N(CC(=O)NCC(C)C)S(=O)(=O)c1ccc(C)c([N+](=O)[O-])c1 was read as S1P3 antagonist inactive, S1P4 agonist 25, Efa HMGR inh inactive, S1P4 antag inactive, Rad51 HR inh inactive, Biofilm kill mix inactive, S1P4 agonist cf inactive and S1P1 ag inactive.
